From PubChem
Wnt act: activates Wnt/beta-catenin signaling in a reporter cell assay | activator, plate reader | activation, % at 9.35 µM | 300,000 compounds, 1.2% hits | AID 743398; in the data active = activation above about 30%, passing the limit was not always enough; inconclusive = no clear call, values can overlap the other calls;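 note: 0% = neutral control wells and 100% = positive control wells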
MITF act: increases MITF-driven TRPM1 promoter luciferase signal | SK-MEL-5 TRPM1-promoter luciferase, 24 h; % of positive control, neutral wells = 0 | activation, % at 12.5 µM | 300,000 compounds, 0.75% hits;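 active = mean activation of at least 80% with every replicate also reaching 80%; inconclusive = mean reaches 80% but some replicate falls short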;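 note: 0% = neutral control wells and 100% = parthenolide positive control wells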
esBAF inh: SWI/SNF esBAF complex inhibition; reporter increase, % at 12.5 µM; 350,000 compounds, 2% hits; mouse ES cells, Bmi1-luciferase knock-in reporter, 24 h; 100% = twice the neutral-well signal; AID 602393; in the data active = activation above about 40%; inconclusive = no clear call, values can overlap the other calls;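 note: 0% = median of the plate's neutral control wells and 100% = double that signal; a rise in the Bmi1 reporter signal indicates esBAF inhibition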
XiGFP reactiv: X-chromosome reactivation activator; XiGFP mouse fibroblasts, % GFP-positive cells imaging, 3 d; cells co-treated with 5-aza-dC sensitizer; scaled so ellipticine positive control = 100%; 360,000 compounds, 0.055% hits; activation, % at 7.58 µM;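 active = mean normalized replicate activation at least 10% and every replicate at or above 10%; inconclusive = only one of the two criteria met; inactive = mean below 10% and not all replicates reach 10%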;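 note: 0% = median of on-plate neutral control wells and 100% = ellipticine 6 µM median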
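Material: XiGFP fibroblasts, SV40-immortalized; Buffer or medium: DMEM containing 5-aza-dC; Compound dosing: single point; Times: 3 days compound exposure.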
Vif imaging: blocks HIV Vif function; 340,000 compounds, 0.35% hits; inhibition, % at 7.49 µM; HEK293T cells, Vif self-association by quenched fluorescence, imaging, 24 h; in the data active = inhibition above about 50%, passing the limit was not always enough; inconclusive = no clear call, values can overlap the other calls; inactive = below about 31%
Ring1 derepress: de-represses Ring1 in mouse ESCs, confirming esBAF inhibition; AID 743176; 550 tested, under 10 active; shares compounds with esBAF inh; fold change at 33 µM; mouse ESC E14, Ring1 mRNA RT-qPCR fold change;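 active = Ring1 gene expression raised more than 2-fold over untreated cells in both replicates at either tested dose; inconclusive = only one replicate above 2-fold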;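 note: Ring1 transcript normalised to actin housekeeping signal by TaqMan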
esBAF Fgf4 qPCR: esBAF inhibition confirmed by Fgf4 repression | 550 compounds, 4% hits | Fgf4 expression fold change at 33 µM | mouse ESC E14, Fgf4 mRNA qPCR fold change; stronger effect = lower value | shares compounds with esBAF inh;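 active = Fgf4 expression under 0.8 fold of control in both repeat measurements at one or both tested doses; inconclusive = under 0.8 fold in just a single repeat measurement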;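 note: Fgf4 transcript normalised to actin in duplex TaqMan qPCR; cells exposed to compound for 24 h before lysis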
Bmi1 derepress: esBAF inhibition confirmed by Bmi1 de-repression | fold change at 33 µM | 550 tested, under 10 active | mouse ESE14 ES cells, Bmi1 mRNA qPCR fold; stronger effect = higher value | shares compounds with esBAF inh;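 active = Bmi1 expression fold change above 6 at either tested concentration, seen in replicate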
A549 tox SP: cytotoxicity in A549 cells; shares compounds with esBAF inh; plate reader; cell viability change % (negative = cytotoxic), % at 25 µM, hits read low; 550 tested, under 10 active; AID 743188; call rule not given here
HepG2 cytotox SP: cytotoxicity in HepG2 cells; shares compounds with esBAF inh; plate reader; stronger effect = lower value; activity change, negative = inhibition, % at 25 µM; 550 compounds, 4% hits; in the data active = activity change below about -50%
HEK293 tox SP: kills or reduces viability of HEK293 cells | shares compounds with esBAF inh | HEK293 cytotoxicity, plate reader | activity change, negative = inhibition, % at 25 µM, hits read low | 550 compounds, 3% hits; in the data active = activity change below about -38%, passing the limit was not always enough
Active calls of the source: *. Shown are actives, neighbours in structure and some others; about 2.6% of the full set was active somewhere.

Screening CC(=O)c1cccc(OCc2cc(C(=O)NCCC3=CCCCC3)no2)c1 returned Wnt act inconclusive, MITF act 72.5, esBAF inh 83.3*, XiGFP reactiv 0.0, Vif imaging -2.8, Ring1 derepress 1.03, esBAF Fgf4 qPCR 1.1, Bmi1 derepress 0.942, A549 tox SP -11.5, HepG2 cytotox SP -19.2 and HEK293 tox SP -8.4.
`O=C(C[C@@H]1CC[C@@H]2[C@H](COC[C@H](O)CN2Cc2cc(F)cc(F)c2)O1)NCc1cccc(F)c1` gave esBAF inh -1.5 and XiGFP reactiv 0.0.
For COc1ccc(NC(=O)c2cc(-c3cc(F)ccc3OCC3CCCO3)n[nH]2)cc1OC (configuration not stated) the results were Wnt act 0.2, esBAF inh -0.1, XiGFP reactiv -0.1 and Vif imaging -6.0.
`COc1ccc(NC(=O)Nc2cccc3c2O[C@@H](CN(C)C(=O)Nc2ccc(C(F)(F)F)cc2)[C@H](C)CN([C@H](C)CO)C3=O)cc1` gave esBAF inh 3.5 and XiGFP reactiv -1.3.
Screening CCCC(=O)N1CCN(c2nc3ccc(Br)cc3s2)CC1 returned Wnt act -0.2, MITF act 67.4, esBAF inh 66.0*, XiGFP reactiv 0.1, Vif imaging -5.9, Ring1 derepress 0.955, esBAF Fgf4 qPCR 0.893, Bmi1 derepress 1.43, A549 tox SP -5.8, HepG2 cytotox SP -13.8 and HEK293 tox SP -34.3.
`C[C@H](CO)N1C[C@H](C)[C@H](CN(C)C(=O)Nc2ccccc2)Oc2ccc(NC(=O)Nc3ccc(F)cc3)cc2C1=O` gave esBAF inh 1.2 and XiGFP reactiv -1.1.
`CC(C)C#Cc1cnc2c(c1)C(=O)N([C@@H](C)CO)C[C@H](C)[C@@H](CN(C)C(=O)c1cnccn1)O2` gave esBAF inh 0.0 and XiGFP reactiv 0.5.
COc1ccc(-c2csc(Nc3cc(C)ccn3)n2)cc1C was read as Wnt act 13.0, MITF act 19.2, esBAF inh 46.4*, XiGFP reactiv 0.2, Vif imaging -16.5, Ring1 derepress 1.27, esBAF Fgf4 qPCR inconclusive, Bmi1 derepress 1.39, A549 tox SP -5.7, HepG2 cytotox SP -19.7 and HEK293 tox SP -8.5.
Screening COc1cccc(NC(=O)N2CCN(c3cccc(C)c3C)CC2)c1 returned Wnt act 0.0, esBAF inh 72.0*, Vif imaging -6.0, Ring1 derepress 1.06, esBAF Fgf4 qPCR 1.04, Bmi1 derepress 1.24, A549 tox SP -3.5, HepG2 cytotox SP 13.5 and HEK293 tox SP -4.8.
`COc1cccc2sc(NC(=O)c3ccc(Br)s3)nc12` gave MITF act 31.0, esBAF inh 67.7*, Vif imaging -14.0, Ring1 derepress 1.59, esBAF Fgf4 qPCR 0.877, Bmi1 derepress 1.57, A549 tox SP 7.9, HepG2 cytotox SP 18.0 and HEK293 tox SP 2.5.
O=C(Nc1ccccc1)c1cc(C2CCCN(C(=O)c3ccccc3)C2)on1 (configuration not stated) was read as Wnt act 1.0, esBAF inh 57.4*, XiGFP reactiv 0.0, Vif imaging 2.6, Ring1 derepress 1.13, esBAF Fgf4 qPCR 0.967, Bmi1 derepress 1.05, A549 tox SP -20.0, HepG2 cytotox SP -15.8 and HEK293 tox SP -26.6.
`Cc1noc(C)c1NC(=O)N(C)C[C@@H]1Oc2ncc(/C=C/c3ccccc3)cc2C(=O)N([C@H](C)CO)C[C@@H]1C` gave esBAF inh 2.3 and XiGFP reactiv -1.4.
Screening C[C@@H]1CN([C@H](C)CO)S(=O)(=O)c2ccc(C3=CCCC3)cc2O[C@H]1CN(C)C(=O)C1CCC1 returned esBAF inh -4.0 and XiGFP reactiv -0.7.
COc1ccc(CC(=O)O/N=C(\N)c2ccccn2)cc1OC was read as Wnt act 5.4, MITF act 4.1, esBAF inh 6.2, XiGFP reactiv -0.1 and Vif imaging 3.4.
Screening C[C@@H]1CCCCO[C@H](CN(C)C(=O)Nc2ccc3c(c2)OCO3)[C@@H](C)CN([C@H](C)CO)C(=O)c2cc(NC(=O)NC3CCCCC3)ccc2O1 returned esBAF inh 1.0 and XiGFP reactiv 0.1.
Screening Cc1c(Cl)cccc1NC(=O)c1cc(C2CC2)on1 returned Wnt act 7.2, MITF act 43.5, esBAF inh 66.5*, XiGFP reactiv 0.3, Vif imaging -5.3, Ring1 derepress 1.49, esBAF Fgf4 qPCR 1.04, Bmi1 derepress 1.49, A549 tox SP -4.3, HepG2 cytotox SP -12.9 and HEK293 tox SP -13.1.
Screening CN(C)S(=O)(=O)c1ccc(C(=O)Nc2ccc3c(c2)CCC3)cc1 returned Wnt act 21.9, MITF act 46.8, esBAF inh 74.7*, XiGFP reactiv 0.4, Vif imaging -4.3, Ring1 derepress 1.03, esBAF Fgf4 qPCR 0.937, Bmi1 derepress 1.71, A549 tox SP -1.9, HepG2 cytotox SP -43.1 and HEK293 tox SP -13.7.
